Assay outcomes deposited in PubChem BioAssay by The Scripps Research Institute Molecular Screening Center.
V1R ag counter: counter-screen for oxytocin receptor agonists: human V1a receptor agonists. P37288. CHO-V1R cells, Fluo-8 calcium fluorescence, agonist mode; 0% DMSO, 100% 3 nM vasopressin. activation, % at 3 µM. hit rate 0.25% among 320,000. AID 2797;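 active = activation above the mean activation of all tested compounds plus 3 SD, per screening run, cut at about 20% in these data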;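 also: signal is peak over basal fluorescence ratio across a 100 second FLIPR read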
Target sequence (P37288 whole entry, looked up): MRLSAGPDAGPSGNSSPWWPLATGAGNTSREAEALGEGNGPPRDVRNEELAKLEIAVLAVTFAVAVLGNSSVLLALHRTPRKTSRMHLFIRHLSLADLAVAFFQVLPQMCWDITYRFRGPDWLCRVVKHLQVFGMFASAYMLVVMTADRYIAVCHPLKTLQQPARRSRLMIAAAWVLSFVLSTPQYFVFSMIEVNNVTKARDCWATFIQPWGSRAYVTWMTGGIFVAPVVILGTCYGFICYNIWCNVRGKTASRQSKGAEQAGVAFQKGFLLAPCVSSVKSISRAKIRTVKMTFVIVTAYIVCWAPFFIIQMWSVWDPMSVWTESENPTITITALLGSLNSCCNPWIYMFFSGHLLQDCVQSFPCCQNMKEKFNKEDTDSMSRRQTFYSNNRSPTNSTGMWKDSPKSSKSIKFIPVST
OXTR ag: activates the human oxytocin receptor; P30559; hit rate 0.32% among 320,000; CHO-OTR cells, Fluo-8 calcium fluorescence; normalized: DMSO 0%, oxytocin 100%; activation, % at 3 µM;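 active = activation above the mean of all tested compounds plus 3 SD, cutoff set per screening run, cut at about 20% in these data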;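 also: peak over basal fluorescence ratio from a 100 s FLIPR kinetic read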
TRPML3 agonist: agonists of human TRPML3 channel; HEK293 TRPML3-YFP, Fluo-8 calcium fluorescence; 100% = the carbachol control signal; activation, % at 3 µM; hit rate 0.29% among 220,000; AID 1448;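 active = activation above its plate's cutoff, the mean activation of the plate's test wells plus 3 SD, cut at about 12% in these data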
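system = HEK293 cells stably carrying human TRPML3-YFP | doses = one concentration, 3 µM nominal, 0.3% DMSO | timing = dye loading 1 h 37 °C then 30 min ambient, 125 s read | detection = Fluo-8 calcium dye fluorescence, ex 470-495, em 515-575 nm | benchmarks = high control carbachol 87 µM, low control DMSO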
zfTRPN1 agonist: zebrafish TRPN1 (NompC) channel agonism. HEK293 zebrafish TRPN1-YFP, Fluo-8 calcium fluorescence; 100% = response to 87 µM carbachol. activation, % at 3 µM. hit rate 0.18% among 220,000. AID 1424;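 active = activation above its plate's cutoff, the mean activation of test wells on that plate plus 3 SD, cut at about 19% in these data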
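Material: zebrafish TRPN1-YFP in HEK293 cells; Doses: single test compound dose, 3 µM nominal, 0.3% DMSO; Timing: dye loading 1 h at 37 °C, then 30 min room temperature; Technique: intracellular calcium fluorescence with Fluo-8; Benchmarks: high carbachol 87 µM, low DMSO alone.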
OXTR potentiator: potentiators of human oxytocin receptor; AID 2445; activation, % at 3 µM; CHO-OTR cells, Fluo-8 calcium fluorescence, potentiator mode; 0% = oxytocin EC15, 100% = EC100; P30559; hit rate 0.061% among 320,000;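 active = activation above that plate's cutoff, the mean activation of tested compounds plus 3 SD, cut at about 6.6% in these data, passing the limit was not always enough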
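Assay system: CHO cell line stably expressing human OTR. Reagent: EC15 oxytocin agonist. Dosing: single dose, 3.0 µM nominal final compound concentration. Timing: compound 6 min at room temperature before oxytocin, 100 s read. Signal: kinetic Fluo-8 calcium fluorescence. Controls: oxytocin EC15 low and EC100 high.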
Numbers stand for hits; n = inactive; x = not tested or not shown. Most compounds without a hit are left out; they make up all but 0.59% or so of the library.

SMILES	V1R ag counter	OXTR ag	TRPML3 agonist	zfTRPN1 agonist	OXTR potentiator
Cc1ccc(C)c(Cn2nnc(C(=O)Nc3ccc4c(c3)OCCO4)c2N)c1	29.4	39.2	x	x	n
C[C@H](CO)N1C[C@H](C)[C@@H](CN(C)S(=O)(=O)c2cn(C)cn2)Oc2ccc(NC(=O)NC3CCCCC3)cc2C1=O	n	n	x	x	n
Cc1cc(C)nc(/N=C(\N)Nc2cccc(OCc3ccccc3)c2)n1	50	46	61	72	n
CC(C)c1cc(-c2cc(C(=O)NCc3ccccc3)on2)nc(NCC2CC2)n1	35	31	x	x	n
O=C(O)c1cccc(N2C(=O)c3cccc4c(Cl)ccc(c34)C2=O)c1	n	n	n	n	n
O=C(CSc1ccc(-c2cccs2)nn1)NCCc1ccccc1	n	n	n	n	n
CCN(CCn1cccn1)C(=O)CCc1nnc(CCCc2ccccc2)o1	n	n	26	44	n
CCOCCCNc1nc2c(C)cccn2c(=O)c1/C=C1\SC(=S)N(C(C)CC)C1=O (centres undefined)	n	n	n	20	n
CC1CCCCC12NC(=O)N(CC(=O)N1CCN(Cc3ccc(C#N)cc3)CC1)C2=O (centres undefined)	n	n	x	x	n
COc1ccccc1OCC(=O)NC1CCSc2ccccc21 (centres undefined)	n	n	x	x	n
CCCc1ccc(C(=O)NC(=O)c2ccccc2O)cc1	n	n	n	20	n
COc1ccc(N2CC(C(=O)Nc3ccccc3N3CCCC3)CC2=O)c(OC)c1 (centres undefined)	n	n	x	x	n
CN(C)C=Nc1c(Br)cc(Br)c2nonc12	84	106	n	n	n
CC(C)n1cc(C(=O)c2ccccc2O)cc(C#N)c1=O	n	n	n	n	n
CCc1ccc(S(=O)(=O)Nc2ccc(O)c3c(=O)cc(-c4ccccc4Cl)oc23)cc1	n	n	x	x	n
O=S(=O)(Nc1ccccc1)c1ccc(Oc2ncc(C(F)(F)F)cc2Cl)cc1	22	30	n	n	n
CC(C)CCN1C(=O)c2cccc3c(N)ccc(c23)C1=O	170	128	x	x	n
CN(C)c1ccc(/C=C/c2nc3ccccc3c(=O)n2-c2ccc(C(=O)O)cc2)cc1	82	77	x	x	n
C=CCOc1ccc(CN(C)c2ccc(S(=O)(=O)N3CCN(C)CC3)cc2[N+](=O)[O-])cc1	n	n	x	x	n
COC(=O)c1ccccc1NS(=O)(=O)c1ccc(Cl)nc1	n	n	n	n	n
COc1cccc(NC(=O)c2nnn(CC(=O)Nc3cc(C)cc(C)c3)c2N)c1	n	n	x	x	n
CC(=O)N1CCC(C(=O)NCCOc2ccc(C)cc2)CC1	n	n	x	x	n
O=C1SCCC1NS(=O)(=O)c1ccc([N+](=O)[O-])cc1 (centres undefined)	n	n	x	x	26
N#Cc1cc(C(=O)c2ccccc2O)cn(-c2nccs2)c1=O	55	90	34	47	n
Cc1cc(C)c2c(=O)n(CC(=O)Nc3ccc(Cl)cc3)sc2n1	30	32	n	n	n
SMILES	V1R ag counter	OXTR ag	TRPML3 agonist	zfTRPN1 agonist	OXTR potentiator
CC(C)/C=C1\CC/C(=C\c2ccc(N(C)C)cc2)C1=O	59	69	n	22	n
CCOc1ncccc1C(=O)Nc1cc2c(cc1Br)OCCO2	n	n	x	x	n
CCc1cc(=O)oc2c3c(cc(OCC(=O)NCCCOC)c12)OC(C)(C)CC3	n	n	x	x	n
CCOC(=O)c1sc(NC(=O)c2ccc(Cl)s2)cc1C	n	n	n	n	n
Cc1ccc(C2C(C#N)=C(N)SC(N)=C2C#N)c(C)c1	21	20	n	n	n
O=C(Nc1nnc(-c2cccs2)o1)c1cccc(C(F)(F)F)c1	n	n	n	21	n
CCOC(=O)Cc1csc(NC(=O)COc2ccc(N(C)S(=O)(=O)c3ccc(C)cc3)cc2)n1	n	n	n	n	n
COc1cc(/C=C2\SC(=S)N(NC(=O)c3ccc(O)cc3)C2=O)ccc1O	25.3	63.7	x	x	n
O=C(CN1CCN(C(=O)c2c(F)cccc2F)CC1)Nc1ccccc1C(F)(F)F	n	n	x	x	n
c1ccc(Oc2cccc(Oc3ccccc3)n2)cc1	n	n	x	x	n
O=C(Oc1ccc(-c2nnco2)cc1)c1ccc(Br)o1	n	n	x	x	n
CCCCc1c(C)nc2ccccc2c1SCCC(=O)O	n	n	n	n	n
CCOC(=O)CSc1nc2c(sc(=S)n2-c2ccccc2OC)c(=O)n1-c1ccccc1OC	n	n	x	x	n
COc1ccccc1CCNC(=O)CSc1ccc(-c2cccs2)nn1	n	n	20.1	32.7	n
CCc1nc2c(c(=O)c3ccccc3n2C)c(=O)n1C1CCCCCC1	88	47	18	19	n
CCOC(=O)C1CCN(C(=O)CN(C)S(=O)(=O)c2ccc3c(c2)c(=O)n(C)c(=O)n3C)CC1	n	n	x	x	n
O=c1c2cc(Br)ccc2nc(-c2cccc(C(F)(F)F)c2)n1O	61	54	n	n	n
Cc1ccccc1Cn1nnc(C(=O)Nc2ccc3c(c2)OCCO3)c1N	n	n	x	x	n
CC(C)(C)c1ccc(C(=O)NC(=S)NNC(=O)c2cccs2)cc1	93	101	n	19	n
CCN1CCc2c(sc(NC(=O)Nc3ccc(Cl)c(Cl)c3)c2C(N)=O)C1	173	219	84	195	n
CCOC(=O)c1cnc2c(C)cc(Cl)cc2c1N1CCN(C)CC1	n	n	x	x	n
N#CC(C#N)=C1C=C2C=C(N3CCOCC3)CCC2CC1 (centres undefined)	x	x	73.9	169.4	x
Cc1ccc2nc(/C(C#N)=C\c3ccc(N4CCOCC4)o3)[nH]c2c1	30	43	n	n	n
Cc1ccc(C)c(CN2CCC(CNC(=O)Nc3ccc(C)c(C)c3)CC2)c1	n	n	x	x	n
Cc1cc(C)nc(/N=C(\N)Nc2ccc(OCCC(C)C)cc2)n1	48	50	x	x	n
SMILES	V1R ag counter	OXTR ag	TRPML3 agonist	zfTRPN1 agonist	OXTR potentiator
N#C/C(=N\Nc1cccc(C(F)(F)F)c1)C(=O)c1ccsc1	n	n	13.7	24.2	n
C#CCCc1ccccc1/C=[N+](/C)[O-]	n	n	x	x	n
CCN1CCN(S(=O)(=O)c2ccc(C)c([N+](=O)[O-])c2)CC1	n	n	n	n	n
COc1ccc(S(=O)(=O)N2CCOCC2)cc1Br	n	n	n	n	n
CN1CCN(C2=CC3=CC(=C(C#N)C#N)CCC3CC2)CC1 (centres undefined)	x	x	328.9	617.2	x
Cc1cc(C)cc(NC(=O)c2nnn(Cc3cc(C)ccc3C)c2N)c1	41.7	35.4	n	n	n
O=[N+]([O-])c1cc(S(=O)(=O)N2CCOCC2)ccc1OCc1cccc(Cl)c1	n	n	x	x	n
COC(=O)C(/C=N/OCc1ccc([N+](=O)[O-])cc1)NC(=O)c1cccc(Cl)c1 (centres undefined)	38	32	n	20	n
